Results published in ChEMBL document CHEMBL4251591, “Primaquine hybrids as promising antimycobacterial and antimalarial agents” (Eur J Med Chem, 2018).
Converted amounts (≈) assume the structure as drawn.

Legend:
Mycobacterium avium = assay: Antimycobacterial activity against Mycobacterium avium subsp. paratuberculosis CIT03 clinical isolate after 11 days by Alamar Blue assay; format: functional; settings: CIT03, 264 h
[1] = tested on: Mycobacterium tuberculosis; assay: Antimycobacterial activity against Mycobacterium tuberculosis H37Ra ATCC 25177 after 7 days by Alamar Blue assay; format: functional; settings: H37Ra ATCC 25177, 168 h
Summary of the method: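 Log-phase culture washed and resuspended in supplemented Middlebrook 7H9GC broth, adjusted to McFarland No. 1, then diluted 1:20. Equal volumes of culture and DMSO-prepared compound dilutions were tested in duplicate for 7 days. 10% AlamarBlue was added, with 570/600 nm readings for background and after 24 h reincubation. Blue meant no growth, pink meant growth. MIC was the lowest concentration without visible growth.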

[2] = tested on: Mycobacterium avium complex sp.; assay: Antimycobacterial activity against Mycobacterium avium complex CIT19/06 clinical isolate after 5 days by Alamar Blue assay; format: functional; settings: CIT19/06, 120 h
Plasmodium berghei = assay: Antimalarial activity against liver stage of firefly luciferase-expressing Plasmodium berghei infected in human HuH7 cells measured after 48 hrs post parasite addition by luciferase-based luminescence assay; format: functional, organism-based; settings: Huh-7, 48 h
Summary of the method: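 HuH7 hepatoma cells seeded at 1.0 × 10^4 per well the day before infection. Drug-containing medium was added 1 h before 1.0 × 10^4 sporozoites, followed by centrifugation at 1800 × g for 5 min. Infection load was read by bioluminescence 48 h later, and host viability by CellTiter-Blue. IC50 came from nonlinear regression of normalized dose-response curves.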

L6 = assay: Cytotoxicity against rat L6 cells after 70 hrs by Alamar Blue-based assay; format: cell-based; settings: L6, 70 h
Summary of the method: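 Rat skeletal myoblast L-6 cells, 4000 per well, in RPMI 1640 with 10% FBS and L-glutamine. Eleven 3-fold serial dilutions spanning 100 to 0.002 were tested for 70 h. Alamar Blue was then added for 2 h and fluorescence read at ex 536 / em 588 nm. IC50 came from linear regression of sigmoid curves, averaged over two replicate experiments, with podophyllotoxin as control.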

Row | Compound | MIC (Mycobacterium avium) | MIC [1] | MIC [2] | IC50 (Plasmodium berghei) | IC50 (L6)
1 | COc1cc(NC(C)CCCN)c2ncccc2c1.O=P(O)(O)O.O=P(O)(O)O (stereo not given) [PRIMAQUINE PHOSPHATE] | 32 µg/mL | 32 µg/mL | 32 µg/mL |  | 
2 | COc1cc(NC(C)CCCNC(=O)NNC(=O)Nc2cccc(Br)c2)c2ncccc2c1 (stereo not given) | 128 µg/mL (≈ 248 µM) | 128 µg/mL (≈ 248 µM) | 256 µg/mL (≈ 497 µM) | 182 nM | 20 µg/mL (≈ 38.8 µM)
3 | COc1cc(NC(C)CCCNC(=O)NCCCO)c2ncccc2c1 (stereo not given) | 64 µg/mL (≈ 178 µM) | 64 µg/mL (≈ 178 µM) | 64 µg/mL (≈ 178 µM) |  | 
4 | COc1cc(NC(C)CCCNC(=O)NNC(=O)N(C)C(c2ccccc2)c2ccccc2)c2ncccc2c1 (stereo not given) | 64 µg/mL (≈ 118 µM) | 64 µg/mL (≈ 118 µM) | 64 µg/mL (≈ 118 µM) |  | 
5 | COc1cc(NC(C)CCCNC(=O)/C=C/c2cc(C(F)(F)F)cc(C(F)(F)F)c2)c2ncccc2c1 (stereo not given) | 16 µg/mL (≈ 30.4 µM) | 16 µg/mL (≈ 30.4 µM) | 64 µg/mL (≈ 122 µM) | 2390 nM | 
6 | COc1cc(NC(C)CCCNC(=O)NNC(=O)Nc2ccc(Cl)c(C(F)(F)F)c2)c2ncccc2c1 (stereo not given) | 2 µg/mL (≈ 3.71 µM) | 2 µg/mL (≈ 3.71 µM) | 2 µg/mL (≈ 3.71 µM) |  | 30 µg/mL (≈ 55.7 µM)
7 | COc1cc(NC(C)CCCNC(=O)NNC(=O)Nc2cccc(F)c2)c2ncccc2c1 (stereo not given) | 128 µg/mL (≈ 282 µM) | 128 µg/mL (≈ 282 µM) | 256 µg/mL (≈ 563 µM) |  | 
8 | COc1cc(NC(C)CCCNC(=O)NNC(=O)NC(c2ccccc2)(c2ccccc2)c2ccccc2)c2ncccc2c1 (stereo not given) | 128 µg/mL (≈ 212 µM) | 128 µg/mL (≈ 212 µM) | 128 µg/mL (≈ 212 µM) |  | > 65 µg/mL
9 | COc1ccc(/C=C/C(=O)NCCCC(C)Nc2cc(OC)cc3cccnc23)cc1 (stereo not given) | 64 µg/mL (≈ 153 µM) | 64 µg/mL (≈ 153 µM) | 128 µg/mL (≈ 305 µM) |  | > 100 µg/mL
10 | COc1cc(NC(C)CCCNC(=O)/C=C/c2ccccc2F)c2ncccc2c1 (stereo not given) | 64 µg/mL (≈ 157 µM) | 32 µg/mL (≈ 78.5 µM) | 128 µg/mL (≈ 314 µM) |  | 1.5 µg/mL (≈ 3.68 µM)
11 | COc1cc(NC(C)CCCNC(=O)NNC(=O)N(CCO)CCO)c2ncccc2c1 (stereo not given) | 256 µg/mL (≈ 571 µM) | 256 µg/mL (≈ 571 µM) | 256 µg/mL (≈ 571 µM) |  | 
12 | COc1cc(NC(C)CCCNC(=O)NC(c2ccccc2)c2ccc(Cl)cc2)c2ncccc2c1 (stereo not given) | 128 µg/mL (≈ 254 µM) | 128 µg/mL (≈ 254 µM) | 128 µg/mL (≈ 254 µM) |  | 
13 | COc1cc(NC(C)CCCNC(=O)Nc2cccc(O)c2)c2ncccc2c1 (stereo not given) | 16 µg/mL (≈ 40.6 µM) | 8 µg/mL (≈ 20.3 µM) | 16 µg/mL (≈ 40.6 µM) |  | 38 µg/mL (≈ 96.3 µM)
14 | COc1cc(NC(C)CCCNC(=O)NNC(=O)Nc2ccc(Cl)cc2)c2ncccc2c1 (stereo not given) | 128 µg/mL (≈ 272 µM) | 128 µg/mL (≈ 272 µM) | 256 µg/mL (≈ 544 µM) | 42 nM | 
15 | COc1cc(NC(C)CCCNC(=O)/C=C/c2cc(OC)c(OC)c(OC)c2)c2ncccc2c1 (stereo not given) | 256 µg/mL (≈ 534 µM) | 256 µg/mL (≈ 534 µM) | 256 µg/mL (≈ 534 µM) |  | > 100 µg/mL
16 | COc1cc(NC(C)CCCNC(=O)/C=C/c2ccc3c(c2)OCO3)c2ncccc2c1 (stereo not given) | 64 µg/mL (≈ 148 µM) | 64 µg/mL (≈ 148 µM) | 64 µg/mL (≈ 148 µM) |  | 
17 | COc1cc(NC(C)CCCNC(=O)Nc2ccc(Cl)cc2)c2ncccc2c1 (stereo not given) | 32 µg/mL (≈ 77.5 µM) | 16 µg/mL (≈ 38.7 µM) | 64 µg/mL (≈ 155 µM) |  | 
18 | COc1ccc(/C(=N/NC(=O)NCCCC(C)Nc2cc(OC)cc3cccnc23)c2ccccc2)cc1 (stereo not given) | 128 µg/mL (≈ 250 µM) | 128 µg/mL (≈ 250 µM) | 256 µg/mL (≈ 500 µM) |  | > 100 µg/mL
19 | COc1cc(NC(C)CCCNC(=O)NNC(=O)NCc2ccccc2)c2ncccc2c1 (stereo not given) | 128 µg/mL (≈ 284 µM) | 128 µg/mL (≈ 284 µM) | 256 µg/mL (≈ 568 µM) |  | 
20 | COc1cc(NC(C)CCCNC(=O)NCc2ccncc2)c2ncccc2c1 (stereo not given) | 32 µg/mL (≈ 81.3 µM) | 32 µg/mL (≈ 81.3 µM) | 32 µg/mL (≈ 81.3 µM) |  | 
21 | COc1cc([C@@H]2c3cc4c(cc3[C@H](O)[C@H]3COC(=O)[C@H]23)OCO4)cc(OC)c1OC [PODOFILOX] |  |  |  |  | 0.007 µg/mL (≈ 0.0169 µM)
22 | COc1cc(NC(C)CCCNC(=O)NNC(=O)NCCc2ccccc2)c2ncccc2c1 (stereo not given) | 128 µg/mL (≈ 276 µM) | 128 µg/mL (≈ 276 µM) | 256 µg/mL (≈ 551 µM) |  | 
23 | CO[C@H]1/C=C/O[C@@]2(C)Oc3c(C)c(O)c4c(O)c(c(/C=N/N5CCN(C)CC5)c(O)c4c3C2=O)NC(=O)/C(C)=C\C=C\[C@H](C)[C@H](O)[C@@H](C)[C@@H](O)[C@@H](C)[C@H](OC(C)=O)[C@@H]1C [RIFAMPIN] | 90 µg/mL (≈ 109 µM) | 8 µg/mL (≈ 9.72 µM) | 30 µg/mL (≈ 36.5 µM) |  | 
24 | COc1cc(NC(C)CCCNC(=O)NNC(=O)NCCCC(C)Nc2cc(OC)cc3cccnc23)c2ncccc2c1 (stereo not given) | 4 µg/mL (≈ 6.64 µM) | 2 µg/mL (≈ 3.32 µM) | 16 µg/mL (≈ 26.5 µM) |  | 
25 | COc1cc(NC(C)CCCNC(=O)/C=C/c2ccccc2)c2ncccc2c1 (stereo not given) | 16 µg/mL (≈ 41.1 µM) | 16 µg/mL (≈ 41.1 µM) | 32 µg/mL (≈ 82.2 µM) |  | 
26 | COc1cc(NC(C)CCCNC(=O)Nc2ccc(O)cc2)c2ncccc2c1 (stereo not given) | 128 µg/mL (≈ 324 µM) | 128 µg/mL (≈ 324 µM) | 256 µg/mL (≈ 649 µM) |  | 14.8 µg/mL (≈ 37.5 µM)
27 | COc1cc(NC(C)CCCNC(=O)/C=C/c2ccc(Cl)cc2)c2ncccc2c1 (stereo not given) | 64 µg/mL (≈ 151 µM) | 64 µg/mL (≈ 151 µM) | 128 µg/mL (≈ 302 µM) |  | 
28 | COc1cc(NC(C)CCCNC(=O)Nc2cccc(C(F)(F)F)c2)c2ncccc2c1 (stereo not given) | 2 µg/mL (≈ 4.48 µM) | 2 µg/mL (≈ 4.48 µM) | 2 µg/mL (≈ 4.48 µM) |  | 150 µg/mL (≈ 336 µM)
